Rows were chosen to be rich in hits. Some 2.3% of all compounds tested hit in one or more screens of this group.
TAAR1 ag: human TAAR1 agonism. Q96RJ0. CHO RD-HGA16 TAAR1, Fluo-8 calcium fluorescence; vehicle wells 0%, saturating PEA agonist 100%. activation, % at 3 µM. 360,000 tested, 0.99% active. AID 624467;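 active = activation above the mean activation of all test compounds in the run plus 3 SD, cut at about 38% in these data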
Target sequence (Q96RJ0 whole entry, looked up): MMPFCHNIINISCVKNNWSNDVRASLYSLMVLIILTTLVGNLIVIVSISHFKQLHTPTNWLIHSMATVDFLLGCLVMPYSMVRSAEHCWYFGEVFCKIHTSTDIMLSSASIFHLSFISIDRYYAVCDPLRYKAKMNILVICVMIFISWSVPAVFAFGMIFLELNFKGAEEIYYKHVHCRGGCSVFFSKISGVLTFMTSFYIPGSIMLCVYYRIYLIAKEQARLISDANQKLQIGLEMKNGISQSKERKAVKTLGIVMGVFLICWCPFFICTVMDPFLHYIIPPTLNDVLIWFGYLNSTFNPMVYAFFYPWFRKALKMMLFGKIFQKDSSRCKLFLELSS
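System: CHO-derived RD-HGA16 cells with stable Gα16 and human TAAR1. Times: 17-24 h plating, Fluo-8 75 min 37 °C, 30 min RT. Measured by: calcium-sensitive Fluo-8 signal, excitation 470-495, emission 515-575 nm. Read-out basis: % activation relative to PEA EC100 response. Control set: DMSO and PEA EC100. Repeats: no replicates (n 1).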
TAAR1 antag: human TAAR1 antagonism | inhibition, % at 3 µM | Q96RJ0 | CHO RD-HGA16 TAAR1, Fluo-8 calcium fluorescence, antagonist | 360,000 tested, 1.5% active;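 active = inhibition above a per-plate cutoff, the mean inhibition of test compounds on that plate plus 3 SD, cut at about 49% in these data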;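 note: 0% = DMSO plus EC80 beta-PEA response and 100% = DMSO alone without agonist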
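Test system: CHO RD-HGA16 cells bearing hTAAR1 | Reagent: β-PEA, EC80 | Compound dosing: 3 µM, single point | Schedule: Dye loading 75 min at 37 °C, then 30 min room temperature | Signal: Calcium fluorescence with Fluo-8 | Evaluation: Percent inhibition of PEA-evoked calcium signal, max/basal emission ratio | Control set: DMSO-only wells and EC80 β-PEA-stimulated wells | Repeats: Singlicate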
OXTR ag: agonists of human oxytocin receptor; P30559; CHO-OTR cells, Fluo-8 calcium fluorescence; normalized: DMSO 0%, oxytocin 100%; activation, % at 3 µM; 320,000 tested, 0.32% active; AID 2435;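 active = activation above the mean of all tested compounds plus 3 SD, cutoff set per screening run, cut at about 20% in these data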;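 note: peak over basal fluorescence ratio from a 100 s FLIPR kinetic read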
OXTR potentiator: human OXTR potentiation | activation, % at 3 µM | 320,000 tested, 0.061% active | CHO-OTR cells, Fluo-8 calcium fluorescence, potentiator mode; 0% = oxytocin EC15, 100% = EC100 | AID 2445;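 active = activation above that plate's cutoff, the mean activation of tested compounds plus 3 SD, cut at about 6.6% in these data, passing the limit was not always enough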;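 note: 100% uses oxytocin at 75 nM as the full agonist control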
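System: human OTR in CHO cells / Also added: sub-maximal oxytocin, roughly EC15 / Control set: EC15 oxytocin low, 75 nM oxytocin high / Schedule: 6 min compound pre-incubation at room temperature, 100 s kinetic read / Compound: single-point 3.0 µM / Replication: singlicate / Technique: Fluo-8 calcium dye fluorescence / Read-out basis: % activation of max/min ratio relative to oxytocin controls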
V1aR counter: activates human V1a receptor in oxytocin agonist counter-screen; AID 2797; activation, % at 3 µM; CHO-V1R cells, Fluo-8 calcium fluorescence, agonist mode; 0% DMSO, 100% 3 nM vasopressin; P37288; 320,000 tested, 0.25% active;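 active = activation above the mean activation of all tested compounds plus 3 SD, per screening run, cut at about 20% in these data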;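 note: signal is peak over basal fluorescence ratio across a 100 second FLIPR read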
OXTR ag confirm: confirmation of human oxytocin receptor agonists. shares compounds with OXTR ag. CHO-OTR cells, Fluo-8 calcium fluorescence, agonist. activation, % at 3 µM. 390 tested, 20% active. AID 434963;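 active = mean activation above about 20% derived from the earlier single-dose screen, limit read from the data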;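 note: peak over minimum fluorescence ratio per well during a 100 second FLIPR read; 0% = DMSO alone and 100% = oxytocin high control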
V1aR counter 3x: V1R agonism in triplicate, counter-screen for OXTR agonists; 390 tested, 10% active; AID 434991; activation, % at 3 µM; shares compounds with OXTR ag; CHO-V1R cells, Fluo-8 calcium fluorescence, agonist;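 active = mean activation over triplicate exceeds the hit threshold set in the earlier primary screen, cut at about 20% in these data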;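 note: peak over basal fluorescence ratio within a 100 second read; 0% = DMSO alone and 100% = 3 nM vasopressin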
* = called active by the depositor; . = not tested or not shown.

SMILES	TAAR1 ag	TAAR1 antag	OXTR ag	OXTR potentiator	V1aR counter	OXTR ag confirm	V1aR counter 3x
CN1CCC(N(C)S(=O)(=O)c2ccc(NC(=O)COc3ccc(Br)cc3Cl)cc2)CC1	33	31	25*	-17	12	9	8
O=C(COC(=O)/C=C/c1ccc(Cl)cc1)NCc1cccs1	3	3	.	.	.	.	.
CCCn1c(SCC(=O)Nc2cc(C)on2)nc2c1c(=O)n(C)c(=O)n2C	20	-5	0	0	0	.	.
COc1ccc(C(CCNCc2ccc(OC(C)C)cc2)c2ccccc2OC)cc1 (centres undefined)	38*	38	22*	-18	15	12	9
CC1(C)CN(c2ccsc2C(=O)O)C1=O	6	-4	-1	-9	1	.	.
CN(C)S(=O)(=O)c1ccc2c(c1)/C(=C/c1cc3c([nH]1)CCCC3)C(=O)N2	21	43	35*	-12	25*	.	.
CC(C)(C)CC(C)(C)NCC(O)COc1c(F)cc(Br)cc1F (centres undefined)	47*	4	23*	-19	14	2	0
Cc1c(O)c2c3c(cccc3c1O)C(=O)N(c1ccccc1)C2=O	20	15	24*	-12	13	29*	35*
COc1ccccc1CCNC(=O)C(=O)NCC1OCCN1S(=O)(=O)c1ccc(Cl)cc1 (centres undefined)	36	7	1	-7	2	.	.
COc1ccccc1/C=N/NC(=O)c1ccccc1Cl	-1	1	-1	-9	0	.	.
CCOc1cc(CNC2CCCC2)cc(Cl)c1OCc1ccc(F)cc1	40*	16	21*	-12	10	6	4
Cc1cc2cc(C)c3nnc(SCC(=O)Nc4ccc(S(=O)(=O)N5CCCCC5C)cc4)n3c2cc1C (centres undefined)	1	-2	-1	-7	0	.	.
CC(NC(=O)CN1CCOCC1)c1ccccc1 (centres undefined)	0	-11	21*	1	1	0	0
COc1ccc(CC2(CO)CCN(CC3=Cc4cc(Cl)ccc4OC3)CC2)cc1	17	11	23*	-33	19	14	12
Cc1cc(OCC(=O)Nc2ccncc2)c(C)cc1Br	16	-2	21*	-10	17	11	10
Cc1cccc(-c2noc(CCC(=O)NCCc3ccccc3)n2)c1	17	12	4	-15	4	.	.
Nc1nc(NCC2CCCO2)nc(NCC2CCCO2)c1[N+](=O)[O-] (centres undefined)	3	14	-1	-3	0	.	.
O=C1c2cccc3cccc(c23)C(=O)N1c1ccc(O)cc1	2	-11	0	2	-1	.	.
Cc1ccc(N/N=C(\C#N)C(N)=S)c(C)c1	9	5	24*	-12	11	7	6
O=C(CCc1ccc(S(=O)(=O)N2CCOCC2)cc1)Nc1cc(Cl)ccc1N1CCOCC1	9	-4	1	-11	1	.	.
CCOC(=O)N1CCN(C(=O)CCN2C(=O)c3ccccc3S2(=O)=O)CC1	0	-36	0	-12	1	.	.
CN(C)CCCN(C(=O)CCc1ccccc1)c1nc2ccc(Cl)cc2s1	12	13	24*	-12	14	6	2
CC(=O)c1c(C)[nH]c(C(=O)OCc2ccccc2)c1C	9	10	4	-12	6	.	.
COc1ccccc1C(=O)Oc1cc(N)n(S(=O)(=O)c2ccc(C)cc2)n1	9	-15	2	-9	-1	.	.
CNC[C@H](Cc1ccccc1)NC[C@@H](Cc1cccc2ccccc12)NCCc1ccc(C)cc1	43*	50*	21*	-9	7	10	9
SMILES	TAAR1 ag	TAAR1 antag	OXTR ag	OXTR potentiator	V1aR counter	OXTR ag confirm	V1aR counter 3x
Cc1ccc(-n2nnc3c(=O)n(Cc4ccccc4C)cnc32)cc1	0	-4	-1	-4	0	.	.
NS(=O)(=O)c1ccc(Nc2nc(-c3ccc4ccccc4c3)cs2)cc1	0	2	3	-10	0	.	.
CCOC(=O)Cn1c(=N)n(CCOc2ccc(OC)cc2)c2ccccc21	.	.	39*	-21	1	0	0
COc1cc(OC)cc(C(=O)N2CCC(N3CCN(c4ccccc4OC)CC3)CC2)c1	0	-10	-1	-11	0	.	.
Cc1cc(C)cc(NC(=O)C(NCC2CCCO2)c2ccccc2)c1 (centres undefined)	2	-3	-1	3	1	.	.
C=CCC[C@H](Cc1ccc(F)cc1)C(=O)OC[C@@H](C)NC(=O)[C@@H](CC=C)CC(=O)N[C@@H](CO)Cc1ccccc1	.	.	-1	-6	1	.	.
CCOC(=O)C(Cc1ccc(O)cc1)NC(=O)CCc1c[nH]c2ccccc12 (centres undefined)	40*	14	23*	-21	17	19	3
Cc1ccc(NC(=O)CN2C(=O)NC(C)(c3ccc(Cl)cc3)C2=O)cc1 (centres undefined)	41*	21	22*	-10	16	10	10
COC(=O)C1=C(C)N(Cc2ccccc2)C(=NCCc2c[nH]c3ccccc23)N[C@H]1c1cccc(F)c1	29	43	22*	-9	11	7	4
CCC1NC(=O)c2cccnc2-n2c1nc1cc(C)cc(C)c1c2=O (centres undefined)	-3	-21	.	.	.	.	.
Cc1ccnc(NC(=O)CCC(=O)N(CC(=O)NCc2ccccc2)Cc2ccc(F)cc2)c1	2	-3	2	-4	7	.	.
COC(=O)CSC1=C(C#N)C(=O)NC(c2ccccc2)S1 (centres undefined)	1	-2	3	-7	2	.	.
COC(=O)c1ccc(NC(=O)Nc2ccc([N+](=O)[O-])cc2)cc1	10	17	20*	-16	16	14	12
Cc1ccc(-c2cc(NC(=O)c3ccccc3)on2)cc1	21	13	20*	-18	10	7	5
Nc1nonc1C(=O)NCCNCc1cc(Br)ccc1OCc1ccc(F)cc1	14	29	20*	-8	13	8	10
CC(=O)C1=C(c2ccccc2)NC(=S)NC1c1cc(Cl)c(OC(C)C)c(Cl)c1 (centres undefined)	14	17	20*	-8	16	17	15
COC(=O)C1=C(C)N(Cc2ccccc2)C(=NCc2ccccc2)N[C@H]1c1cccc(F)c1	15	22	20*	-10	9	9	5
COCOCCn1cc(CN2CCS(=O)(=O)N(Cc3ccc(-c4ccc(Cl)cc4)cc3)C(C(C)C)C2=O)nn1 (centres undefined)	0	-3	.	.	.	.	.
CCCN1C(=O)/C(=C/c2c(NCCCOC(C)C)nc3c(C)cccn3c2=O)SC1=S	.	.	5	-12	4	.	.
C=CCNc1ncnc2c1[nH]c1ccc(Cl)cc12	23	10	22*	-6	12	12	10
